Data on two molecules can be found in ChEMBL document CHEMBL3526095, “Characterization of the in vitro and in vivo metabolism and disposition and cytochrome P450 inhibition/induction profile of saxagliptin in human” (Drug Metab Dispos, 2012).

Series [1] can be described thus: Drug metabolism in human assessed as drug excretion in urine at 50 mg, po up to 12 hrs by liquid scintillation counting. The following applies: in vivo. Format: ADME, organism-based. The procedure, abridged:
(§1)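 Healthy males received a single 50-mg oral [14C]saxagliptin solution (91.5 µCi) after a 10-h fast. Urine collected 0–12 h, 12–24 h, then at 24-h intervals to 168 h; feces collected at 24-h intervals. Radioactivity counted by LSC: urine directly, feces as ~20% w/w homogenate combusted before counting. Result expressed as % of actual dose, based on syringe weights.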

Series [2] is described as follows: Drug metabolism in human assessed as drug excretion in urine at 50 mg, po after 12 to 24 hrs by liquid scintillation counting. Format: ADME, organism-based. The following applies: in vivo. In outline: as §1
The nature of series [3]: Drug metabolism in human assessed as drug excretion in urine at 50 mg, po after 24 to 48 hrs by liquid scintillation counting. Type of series: ADME, organism-based. The following applies: in vivo. The procedure, abridged: as §1
Series [4] is described as follows: Drug metabolism in human assessed as drug excretion in urine at 50 mg, po after 48 to 168 hrs by liquid scintillation counting. Type of series: ADME, organism-based. Conditions: in vivo. The procedure, abridged: as §1
Series [5] in a line: Drug metabolism in human assessed as total drug excretion in urine at 50 mg, po up to 168 hrs by liquid scintillation counting. The following applies: in vivo. Type of series: ADME, organism-based. In outline:
as §1

Series [6] in a line: Drug metabolism in human assessed as drug excretion in feces at 50 mg, po up to 24 hrs by liquid scintillation counting. Type of series: ADME, organism-based. Conditions: in vivo. In outline:
as §1

Series [7] in a line: Drug metabolism in human assessed as drug excretion in feces at 50 mg, po after 24 to 48 hrs by liquid scintillation counting. Format: ADME, organism-based. Conditions: in vivo. The procedure, abridged: as §1
A short description of series [8]: Drug metabolism in human assessed as drug excretion in feces at 50 mg, po after 48 to 72 hrs by liquid scintillation counting. Type of series: ADME, organism-based. The following applies: in vivo. The procedure, abridged: as §1
Series [9] in a line: Drug metabolism in human assessed as drug excretion in feces at 50 mg, po after 72 to 96 hrs by liquid scintillation counting. Type of series: ADME, organism-based. Conditions: in vivo. The procedure, abridged:
as §1

Series [10] in a line: Drug metabolism in human assessed as drug excretion in feces at 50 mg, po after 96 to 144 hrs by liquid scintillation counting. Type of series: ADME, organism-based. Conditions: in vivo. The procedure, abridged: as §1
A short description of series [11]: Drug metabolism in human assessed as total drug excretion in feces at 50 mg, po up to 144 hrs by liquid scintillation counting. Type of series: ADME, organism-based. Conditions: in vivo. The procedure, abridged:
as §1

In series [12] the test system is Liver microsome. The experiment in a line: Drug metabolism in human liver microsomes assessed as formation of mono-hydroxylated metabolite at 10 uM after 1 hr by LC-MS/MS analysis in presence of NADPH. Type of series: ADME. In outline: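 Pooled HLM at 1 mg/ml protein, incubated with 10 µM [14C]saxagliptin and 1 mM NADPH in 100 mM phosphate buffer pH 7.4 at 37°C for 60 min. Quenched with ice-cold acetonitrile; supernatant analysed by LC-MS/MS and off-line radioanalysis.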
On the technique in general: Liver microsomes are a subcellular fraction often used to study metabolism.

Series [13] deals with Liver microsome. The experiment in a line: Drug metabolism in human liver microsomes assessed as formation of 5-hydroxy saxagliptin at 10 uM after 1 hr by LC-MS/MS analysis in absence of NADPH. Type of series: ADME.
Series [14] concerns Liver microsome. Description: Drug metabolism in human liver microsomes assessed as formation of 5-hydroxy saxagliptin at 10 uM after 30 mins by LC-MS/MS analysis in presence of 1-aminobenzotriazole.
Series [15] relates to Liver microsome. Description: Drug metabolism in human liver microsomes assessed as formation of 5-hydroxy saxagliptin at 1 uM after 30 mins by LC-MS/MS analysis in presence of ketoconazole and troleandomycin.
Substrate in series [16]: N#C[C@@H]1C[C@@H]2C[C@@H]2N1C(=O)[C@@H](N)C12CC3CC(CC(O)(C3)C1)C2
Description: Drug metabolism in assessed as human CYP3A5-mediated formation of 5-hydroxy saxagliptin Michaelis-Menten kinetic analysis. Format: ADME. In outline:
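M2 formation kinetics measured in triplicate at twelve saxagliptin concentrations from 1 to 800 µM. Enzyme source was pooled HLM (0.25 mg/ml, 30 min, 37°C) or expressed CYP3A4 or CYP3A5 (10 pmol/ml, 10 min). Incubations contained 1 mM NADPH and 2 mM MgCl2 in phosphate buffer pH 7.4.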

Consider `N#C[C@@H]1C[C@@H]2C[C@@H]2N1[14C](=O)[14C@@H](N)C12CC3CC(CC(O)(C3)C1)C2`, for which the Drug excretion in [1] is 68.15%; in series [2], 3.26%; in series [3], 1.9%; in [4] it was 1.6%; in series [5], 74.89%; in series [6], 7.22%. Further, the Drug excretion was found to be 8.46% in series [7]; 2.86% in series [8]; 1.13% in [9]; 2.39% in [10]; 22.05% in series [11]. The Drug metabolism entry in the series on Liver microsome [12] is listed as “metabolite_detected”; in the series with Liver microsome [13], “metabolite_not_detected”; in the series with Liver microsome [14] it was “metabolite_not_detected”; with Liver microsome [15], “metabolite_not_detected”.

B1: Cytochrome P450 3A5 (Homo sapiens) (protein)
chain: MDLIPNLAVETWLLLAVSLVLLYLYGTRTHGLFKRLGIPGPTPLPLLGNVLSYRQGLWKFDTECYKKYGKMWGTYEGQLPVLAITDPDVIRTVLVKECYSVFTNRRSLGPVGFMKSAISLAEDEEWKRIRSLLSPTFTSGKLKEMFPIIAQYGDVLVRNLRREAEKGKPVTLKDIFGAYSMDVITGTSFGVNIDSLNNPQDPFVESTKKFLKFGFLDPLFLSIILFPFLTPVFEALNVSLFPKDTINFLSKSVNRMKKSRLNDKQKHRLDFLQLMIDSQNSKETESHKALSDLELAAQSIIFIFAGYETTSSVLSFTLYELATHPDVQQKLQKEIDAVLPNKAPPTYDAVVQMEYLDMVVNETLRLFPVAIRLERTCKKDVEINGVFIPKGSMVVIPTYALHHDPKYWTEPEEFRPERFSKKKDSIDPYIYTPFGTGPRNCIGMRFALMNMKLALIRVLQNFSFKPCKETQIPLKLDTQGLLQPEKPIVLKVDSRDGTLSGE
As usually defined, the Km is the concentration of substrate that gives half-maximal velocity. Usually Vmax stands for the rate approached at saturating substrate. Regarding B1, in [16], the Km amounted to 252 µM and the Vmax was found to be 2.4e-05 µmol/min.
